Source: PubChem
RGS4 inh: human RGS4 inhibition; B-score at 10 µM; 310,000 tested, 0.45% active; HEK293 M3R/RGS4 inducible, Fluo-4 calcium flux; active compounds read high; triggered by carbachol at its EC20; AID 463165; P49798;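 active = B-score, a plate-corrected calcium signal, over three deviations above library mean, with baseline fluorescence within five deviations of library mean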;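 note: RGS4 expression induced by doxycycline in cells with stable M3 receptor; B-score is computed from the integrated fluorescence ratio over baseline after carbachol; higher B-score means a larger calcium signal and so more RGS4 inhibition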
Target sequence (P49798 whole entry, looked up): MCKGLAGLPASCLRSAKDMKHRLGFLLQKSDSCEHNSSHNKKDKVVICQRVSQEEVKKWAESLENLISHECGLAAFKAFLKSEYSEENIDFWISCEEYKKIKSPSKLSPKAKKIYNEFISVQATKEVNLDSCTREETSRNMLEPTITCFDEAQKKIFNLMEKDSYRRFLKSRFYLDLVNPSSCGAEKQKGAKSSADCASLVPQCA
MrgX1 allo act: human MrgX1 positive allosteric modulation, primary screen. Q96LB2. MrgX1-HEK293, Fluo-4 calcium flux, FDSS; active compounds read high. B-score at 10 µM. 310,000 tested, 0.63% active. AID 588675;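 active = plate-corrected calcium response at least 3 library SD above typical, normal starting fluorescence, not activating the receptor alone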;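 note: compound read alongside a low EC10 to EC30 dose of BAM8-22 agonist; peak minus trough fluorescence over baseline measured at the second addition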
RGS4 pot: RGS4 potentiation or activation; HEK293 M3R/inducible RGS4, carbachol calcium flux Fluo4; active compounds read low; B-score at 10 µM; 310,000 tested, 0.92% active;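 active = B-score of the integrated calcium signal more than 4 SD below the library mean, with starting fluorescence not abnormally high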;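 note: negative B-score means reduced calcium response which marks RGS4 activation or potentiation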
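test system = HEK293 cells with stable M3R and inducible RGS4 | schedule = recording 10 s baseline at 1 Hz, 100 s post-agonist | technique = Fluo4-AM (2 µM) calcium-flux fluorescence, kinetic read | measure = Agonist-evoked peak-minus-minimum fluorescence over baseline, integrated ratio, B score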
MrgX1 antagonist: human MrgX1 receptor antagonism, primary screen; MRGX1-HEK293 calcium flux, Fluo-4, BAM8-22 antagonism; active compounds read low; 310,000 tested, 1.3% active; AID 588676; B-score at 10 µM; Q96LB2;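 active = calcium-response B-score plate-corrected more than 3 library SD below zero, starting fluorescence within 5 deviations, no agonist response on first addition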;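 note: peak minus trough fluorescence over baseline after final BAM8-22 challenge near maximal dose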
MrgX1 ag: activates human MrgX1 receptor signaling. Q96LB2. MrgX1-HEK293 cells, Fluo-4 calcium fluorescence, agonist mode; active compounds read high. B-score at 10 µM. 310,000 tested, 0.44% active. AID 588627;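 active = calcium response B-score plate-corrected fluorescence ratio at least 3 library SD, with starting fluorescence B-score inside 5 SD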
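Material: MrgX1-expressing HEK293 cells; input: 15,000 cells per well; doses: test compound given as first of three sequential additions; schedule: overnight plating before 1 h dye loading; technique: Fluo-4 NW calcium-flux fluorescence, kinetic read; evaluation: baseline-normalised fluorescence change ratio, B-scored; control set: plate-wise positive and negative controls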
MrgX1 allo conf: human MrgX1 positive allosteric modulation, re-confirmation | shares compounds with MrgX1 allo act | MrgX1-HEK293, Fluo-4 calcium fluorescence, FDSS | activation (ratio percentage), % at 10 µM | 1,200 tested, 13% active | AID 602413;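 active = ratio at least 3 SD above the weak peptide control, stable starting fluorescence, no direct agonism earlier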;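 note: compound followed by low BAM8-22 agonist challenge near EC20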
HEK293 Ca flux: counter-screen for MrgX1 antagonists: effect in parental HEK293 cells; 4,000 tested, 2% active; Fluo-4 calcium fluorescence, FDSS; fluorescence ratio F(max-min)/F0 at 10 µM; shares compounds with MrgX1 antagonist;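 active = duplicate-averaged calcium fluorescence ratio at least three times the standard deviation of buffer wells, a nonspecific response in parental cells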
HEK293 Ca counter: activity in parental HEK293 cells without MrgX1; shares compounds with MrgX1 antagonist; parental HEK293 calcium flux, Fluo-4 fluorescence ratio; active compounds read high; fluorescence ratio F(max-min)/F0 at 10 µM; 4,000 tested, 0.4% active; AID 624114;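 active = calcium fluorescence ratio, averaged over duplicates, at least 3 SD of the buffer-well ratio, meaning a nonspecific response in receptor-free cells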;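 note: untransfected parental HEK293 lacking MrgX1 used as counterscreen for MrgX1 allosteric activators; fluorescence change taken during the second addition on a kinetic imager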
HEK293 Ca cntr2: activity in parental HEK293 cells lacking MrgX1 receptor; shares compounds with MrgX1 antagonist; Fluo-4 calcium fluorescence (FDSS); active compounds read high; fluorescence ratio F(max-min)/F0 at 10 µM; 4,000 tested, 8.7% active; AID 624115;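 active = calcium fluorescence ratio at least three times the spread of buffer wells, meaning a non-specific response in parental cells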
Active calls of the source: *; i = inactive; · = no result given. Hits are enriched below; roughly 3.5% of the tested compounds scored in any of these assays.

SMILES	RGS4 inh	MrgX1 allo act	RGS4 pot	MrgX1 antagonist	MrgX1 ag	MrgX1 allo conf	HEK293 Ca flux	HEK293 Ca counter	HEK293 Ca cntr2
COC(=O)/C(=N/Nc1ccccc1C)Sc1nnc(C(O)c2ccccc2)n1-c1ccccc1 (stereo not given)	i	i	i	i	i	·	·	·	·
NS(=O)(=O)c1cc(C(=O)NCCc2ccccn2)ccc1Cl	i	21.1*	i	i	i	i	i	i	i
C=C(C)COc1ccc(-c2[nH]ncc2-c2ccccc2OC)c(O)c1	i	17.7*	i	i	i	i	i	i	i
Cc1cc[n+](CC[n+]2ccc(C)cc2)cc1	i	i	i	i	i	·	·	·	·
CC1(C)CC(=O)c2sc(NS(=O)(=O)c3ccccc3)nc2C1	i	12.9*	i	i	i	i	i	i	i
O=C1CSC(c2ccccn2)N1c1ccc(Br)cc1 (stereo not given)	i	i	i	i	i	·	·	·	·
Cc1ccc(N(CCC#N)C(=O)COC(=O)C2CCN(c3ccc(C(F)(F)F)cn3)CC2)cc1	i	i	i	i	i	·	·	·	·
CCOC(=O)c1cc2occc2n1CC(=O)N1CCOCC1	i	i	i	i	i	·	·	·	·
CC1CCCC(C)N1C(=O)c1cc(-c2ccc3c(c2)OCO3)on1 (stereo not given)	i	11.5*	i	i	i	i	i	i	i
COCCN(C(=S)Nc1cc(C)cc(C)c1)C(C)c1ccco1 (stereo not given)	i	8.25*	i	i	i	i	i	i	i
CSCc1c(C(=O)NCCc2ccccn2)oc2ccccc12	i	i	i	i	i	·	·	·	·
Cc1nn(C(=O)c2cccs2)c(N)c1-c1ccccc1	i	9.31*	i	i	i	i	i	i	i
C/C(=N\NC(=O)c1cc2ccccc2cc1O)c1cc2ccccc2o1	i	21.5*	i	i	i	i	i	i	i
CCC(Sc1nc2ccccc2c(=O)n1CCN1CCOCC1)C(=O)NCc1cccnc1 (stereo not given)	i	6.64*	i	i	i	i	i	i	47*
Cc1cccc(CCNC(=O)C2CCN(S(=O)(=O)c3ccccc3)CC2)c1	i	10.6*	i	i	i	i	i	i	i
Cc1ccc(-c2[nH]ncc2C(=O)c2ccc(Br)cc2)c(O)c1	i	8.66*	i	i	i	i	i	i	i
COc1ccc(NC(=O)CN(C)C(=O)c2ccc(-c3cccc(C(F)(F)F)c3)o2)cc1	i	i	i	i	i	·	·	·	·
Cc1nc(-c2cccc(NC(=O)C3CCCCC3)c2)cs1	i	16.6*	i	i	i	i	i	i	i
C=C(C)COc1ccc(-c2[nH]ncc2Oc2ccccc2OC)c(O)c1	i	i	i	i	i	·	·	·	·
CC(=Nc1ccc(Br)cc1)c1sc2ccccc2c1O	i	i	i	i	i	·	·	·	·
CC(C)S(=O)(=O)c1cnc(N2CCOCC2)nc1N	i	16.3*	i	i	i	i	i	i	i
CCN(CC)CCOc1ncnc2c1oc1ccccc12	i	i	i	i	i	·	·	·	·
Cc1ccc(NC2(C#N)C(=O)Nc3ccccc32)cc1C (stereo not given)	i	8.97*	i	i	i	i	i	i	47.4*
